In ChEMBL document CHEMBL5653613 (Mol Cancer Ther, 2013) one finds Activity and IC50 data, which are given here for 1 molecule.

One may read the IC50 as the concentration at which inhibition is half-maximal.

Molecules are shown by their SMILES. Active and inactive are the calls of the source. The calls are words filed in the database; no cut-off is given here.

For assay [1], the system named is ZR-75-1. As to the kind of experiment: Induction of polyploidy in human ZR-75-1 cells at 5 uM incubated for 72 hrs by microscopic analysis. It is filed as functional, cell-based. An outline of the steps:
(§1)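 Cells stained with Hema-3 and photographed under a light microscope with CCD camera. Polyploid cells scored as percent of the population.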

For assay [2], the system named is ZR-75-1. In words: Induction of polyploidy in human ZR-75-1 cells assessed as cells with 2N chromosome contents at 5 uM incubated for 48 hrs by PI staining based flow cytometry (reference value: 48). It is filed as functional. A general note: A flow cytometer gives signals particle by particle.
The subject of assay [3] is ZR-75-1. As to the kind of experiment: Induction of polyploidy in human ZR-75-1 cells at 1 umol/L incubated for 72 hrs by microscopic analysis relative to control. It is filed as functional. Conditions: dose 1 µmol/L, at 1 µM. The gist of the method:
as §1

The subject of assay [4] is T47D. As to the kind of experiment: Cytotoxicity against human T47D cells at 1 to 2.5 umol/L incubated for 72 hrs by MTS assay. It is filed as functional, cell-based. Conditions: dose 1-2.5 µmol/L.
The subject of assay [5] is ZR-75-1. In words: Induction of polyploidy in human ZR-75-1 cells assessed as cells with 2N chromosome contents at 5 uM incubated for 72 hrs by PI staining based flow cytometry (reference value: 48). It counts as functional.
In assay [6] the test system is ZR-75-1. As to the kind of experiment: Downregulation of histone H3 expression in human ZR-75-1 cells at 5 umol/L incubated upto 72 hrs by Western blot analysis. It is filed as functional, cell-based. Conditions: dose 5.0 µmol/L. An outline of the steps:
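Cells were treated with 5 µmol/L for 0, 24, 48 and 72 h. Lysates were immunoblotted for AURK-B, phospho-Ser10 histone H3 and total histone H3, with β-actin reprobe as the loading control. Detection by enhanced chemiluminescence.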
In general terms: A western blot detects proteins with antibodies after separation by electrophoresis.

Assay [7] relates to T47D. As to the kind of experiment: Induction of polyploidy in human T47D cells assessed as cells with 16N chromosome contents at 5 uM incubated for 24 hrs by PI staining based flow cytometry (reference value: 0). It counts as functional.
Assay [8] relates to ZR-75-1. As to the kind of experiment: Induction of polyploidy in human ZR-75-1 cells with RON-/- at 5 umol/L incubated for 72 hrs followed by media replacement without compound measured upto 10 days by microscopic analysis. It counts as functional, cell-based. The following applies: dose 5.0 µmol/L.
Assay [9] concerns MCF7. In words: Induction of apoptosis in human MCF7 cells assessed as necrotic cells at 5 umol/L incubated for 3 days by Annexin V/PI staining based flow cytometry (reference value: 0.4 %). It counts as functional. The following applies: dose 5 µmol/L; time 3 day; at 5 µM.
Assay [10] relates to T47D. In words: Induction of polyploidy in human T47D cells assessed as cells with 16N chromosome contents at 5 uM incubated for 72 hrs by PI staining based flow cytometry (reference value: 0). It is filed as functional.
Assay [11] deals with ZR-75-1. In words: Induction of polyploidy in human ZR-75-1 cells at 5 umol/L by microscopic analysis. It counts as functional, cell-based. The following applies: dose 5.0 µmol/L, time 72.0 hrs, TDE = time-dependent effect.
The test system of assay [12] is MCF7. As to the kind of experiment: Induction of apoptosis in human MCF7 cells assessed as rate of apoptotic cell death at 5 umol/L by annexin V/PI staining based flow cytometry relative to control. It counts as functional. Conditions: dose 5 µmol/L; at 5 µM.
Assay [13] relates to ZR-75-1. In words: Induction of apoptosis in human ZR-75-1 cells assessed as late cells at 5 umol/L incubated for 3 days by Annexin V/PI staining based flow cytometry (reference value: 3.8 %). Conditions: dose 5 µmol/L; time 3 day; at 5 µM. It is filed as functional.
Assay [14] in a line: Effect on methotrexate resistance in human T47D cells with compound-induced polyploidy assessed as change in methotrexate-induced cytotoxicity by measuring increase in methotrexate IC50 at 5 umol/L preincubated for 72 hrs followed by compound washout and subsequent methotrexate treatment for 72 hrs by MTS assay. It is filed as functional, cell-based.
The subject of assay [15] is ZR-75-1. In words: Induction of apoptosis in human ZR-75-1 cells assessed as early cells at 5 umol/L incubated for 3 days by Annexin V/PI staining based flow cytometry (reference value: 0.5 %). It counts as functional. Conditions: dose 5 µmol/L; time 3 day; at 5 µM.
The subject of assay [16] is T47D. In words: Induction of polyploidy in human T47D cells assessed as cells with 2N chromosome contents at 5 uM incubated for 48 hrs by PI staining based flow cytometry (reference value: 48). It counts as functional.
The test system of assay [17] is T47D. As to the kind of experiment: Induction of apoptosis in human T47D cells assessed as cell death at 5 uM. It is filed as functional, cell-based. Conditions: TDE = time-dependent effect.
For assay [18], the system named is T47D. As to the kind of experiment: Induction of cell death of human T47D cells with RON-/- at 5 umol/L incubated for 72 hrs followed by media replacement without compound measured upto 10 days by microscopic analysis. It counts as functional, cell-based. Conditions: dose 5.0 µmol/L.

As for `CCOc1ccn(-c2ccc(F)cc2)c(=O)c1C(=O)Nc1ccc(Oc2ccnc(N)c2Cl)c(F)c1` [BMS-777607], the result with ZR-75-1 [1] and in the assay on ZR-75-1 [8] was Active. Also, the Activity with ZR-75-1 [2] amounted to 4.5; with ZR-75-1 [3] it was 11%; with ZR-75-1 [5], 5; in the assay with T47D [7], 10; in the assay on MCF7 [9], 0.5%; in the assay with T47D [10] it was 18.5. Further, the Activity result is “Tde” in the assay with ZR-75-1 [11]; 2.2% in the assay on MCF7 [12]; 7.4% in the assay on ZR-75-1 [13]; 2.3% in the assay on ZR-75-1 [15]; 7.4 with T47D [16]; “Tde” in the assay on T47D [17]. The result with T47D [4], in the assay with ZR-75-1 [6] and with T47D [18] was inactive. The IC50 in [14] was found to be 0.585 µM.
